In brackets after ≈: the same amount, converted by molar mass.
Experiments:
Mus musculus [1] = assay: Antidyslipidemic activity in C57BL/6J mouse postprandial triglyceridemia model assessed as reduction in plasma triglyceride level at 10 mg/kg, po treated 15 mins prior to corn oil-challenge measured after 2 hrs by colorimetric method relative to control; type: functional; set-up: scale not given: the % may be the effect or the level left
Procedure, shortened: (§1)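 Male C57BL/6J mice fasted overnight; oral dose in 20% hydroxypropyl-b-cyclodextrin vehicle (vehicle alone for controls) 15 min before 0.25 mL corn oil challenge at time 0. Terminal blood taken by heart puncture under anesthesia at 2 h; plasma triglycerides measured colorimetrically by enzymatic TG reagent with absorbance read on a microplate reader, compared with vehicle-treated controls.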

[2] = Plasma protein binding (unknown origin); type: ADME, cell-free; conditions: read-out: PPB (converted)
Cytochrome P450 2C9 [3] = biological target: T1, Cytochrome P450 2C9 (Homo sapiens, UniProt P11712); assay: Inhibition of CYP2C9 (unknown origin) coincubated with substrate; type: ADME
T1 sequence (P11712 whole entry): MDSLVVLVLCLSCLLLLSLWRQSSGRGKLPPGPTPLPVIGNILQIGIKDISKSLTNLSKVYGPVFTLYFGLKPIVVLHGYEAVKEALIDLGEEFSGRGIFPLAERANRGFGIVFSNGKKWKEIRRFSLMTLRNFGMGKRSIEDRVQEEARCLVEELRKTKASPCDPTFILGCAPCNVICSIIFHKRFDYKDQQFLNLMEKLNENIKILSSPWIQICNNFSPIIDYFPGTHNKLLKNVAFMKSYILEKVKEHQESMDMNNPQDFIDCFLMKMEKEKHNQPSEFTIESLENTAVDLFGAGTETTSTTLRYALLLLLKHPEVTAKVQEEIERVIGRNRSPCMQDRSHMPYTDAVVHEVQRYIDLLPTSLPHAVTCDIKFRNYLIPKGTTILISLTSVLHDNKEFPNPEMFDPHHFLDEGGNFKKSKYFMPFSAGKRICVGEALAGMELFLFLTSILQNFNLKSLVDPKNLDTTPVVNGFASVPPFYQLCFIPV

Cytochrome P450 2C9 [4] = biological target: T1, Cytochrome P450 2C9; assay: Inhibition of CYP2C9 (unknown origin) preincubated prior to substrate addition; type: ADME
Cytochrome P450 2D6 [5] = biological target: T2, Cytochrome P450 2D6 (Homo sapiens, UniProt P10635); assay: Inhibition of CYP2D6 (unknown origin) preincubated prior to substrate addition; type: ADME
Target sequence in this assay (P10635 whole entry): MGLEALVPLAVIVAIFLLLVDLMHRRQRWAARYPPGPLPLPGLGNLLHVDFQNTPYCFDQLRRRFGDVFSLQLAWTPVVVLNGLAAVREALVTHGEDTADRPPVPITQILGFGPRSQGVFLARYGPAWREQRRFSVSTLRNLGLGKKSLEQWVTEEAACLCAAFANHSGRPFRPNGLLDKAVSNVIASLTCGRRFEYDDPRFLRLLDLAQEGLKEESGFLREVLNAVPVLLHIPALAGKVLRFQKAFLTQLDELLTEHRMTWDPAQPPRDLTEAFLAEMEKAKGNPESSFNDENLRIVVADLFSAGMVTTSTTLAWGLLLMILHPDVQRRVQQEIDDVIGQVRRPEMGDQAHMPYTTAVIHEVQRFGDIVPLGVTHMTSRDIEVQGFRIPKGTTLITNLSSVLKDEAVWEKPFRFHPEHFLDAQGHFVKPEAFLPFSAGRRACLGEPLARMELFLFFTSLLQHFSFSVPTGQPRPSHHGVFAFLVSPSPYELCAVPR

hERG = hERG (Homo sapiens, UniProt Q12809); assay: Inhibition of human ERG at 10 uM relative to control
Sequence of hERG (Q12809 whole entry): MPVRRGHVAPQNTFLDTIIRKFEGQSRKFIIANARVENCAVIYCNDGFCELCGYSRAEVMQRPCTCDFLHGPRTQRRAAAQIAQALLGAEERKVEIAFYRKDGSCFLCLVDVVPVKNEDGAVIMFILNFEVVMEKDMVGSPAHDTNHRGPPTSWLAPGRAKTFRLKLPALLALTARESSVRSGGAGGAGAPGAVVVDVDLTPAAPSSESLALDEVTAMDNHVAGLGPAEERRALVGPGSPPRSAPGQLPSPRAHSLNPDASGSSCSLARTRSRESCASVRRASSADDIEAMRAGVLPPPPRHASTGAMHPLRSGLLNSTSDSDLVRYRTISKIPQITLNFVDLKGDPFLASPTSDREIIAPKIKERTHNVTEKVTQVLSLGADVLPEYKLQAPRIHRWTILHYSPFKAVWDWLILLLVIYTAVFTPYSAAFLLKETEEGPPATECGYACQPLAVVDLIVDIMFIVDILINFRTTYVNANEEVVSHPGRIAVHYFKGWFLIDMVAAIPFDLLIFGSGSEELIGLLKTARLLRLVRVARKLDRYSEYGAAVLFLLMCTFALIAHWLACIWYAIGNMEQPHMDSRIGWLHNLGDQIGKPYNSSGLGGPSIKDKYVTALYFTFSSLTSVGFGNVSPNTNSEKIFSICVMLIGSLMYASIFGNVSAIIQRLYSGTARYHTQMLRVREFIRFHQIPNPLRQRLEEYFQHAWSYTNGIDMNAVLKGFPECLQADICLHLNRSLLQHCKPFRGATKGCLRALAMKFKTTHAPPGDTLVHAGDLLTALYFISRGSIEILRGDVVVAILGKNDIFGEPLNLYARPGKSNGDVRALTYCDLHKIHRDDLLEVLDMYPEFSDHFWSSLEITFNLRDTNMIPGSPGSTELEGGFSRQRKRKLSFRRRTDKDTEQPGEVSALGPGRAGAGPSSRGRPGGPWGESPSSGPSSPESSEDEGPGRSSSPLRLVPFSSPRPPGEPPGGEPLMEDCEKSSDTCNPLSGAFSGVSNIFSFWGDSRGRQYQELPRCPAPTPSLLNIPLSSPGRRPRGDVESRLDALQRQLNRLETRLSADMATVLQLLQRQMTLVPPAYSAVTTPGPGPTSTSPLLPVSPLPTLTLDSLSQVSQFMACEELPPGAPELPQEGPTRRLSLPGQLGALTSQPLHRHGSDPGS

Cytochrome P450 3A4 [6] = biological target: T3, Cytochrome P450 3A4 (Homo sapiens, UniProt P08684); assay: Inhibition of CYP3A4 (unknown origin) coincubated with substrate; type: ADME
T3 sequence (P08684 whole entry): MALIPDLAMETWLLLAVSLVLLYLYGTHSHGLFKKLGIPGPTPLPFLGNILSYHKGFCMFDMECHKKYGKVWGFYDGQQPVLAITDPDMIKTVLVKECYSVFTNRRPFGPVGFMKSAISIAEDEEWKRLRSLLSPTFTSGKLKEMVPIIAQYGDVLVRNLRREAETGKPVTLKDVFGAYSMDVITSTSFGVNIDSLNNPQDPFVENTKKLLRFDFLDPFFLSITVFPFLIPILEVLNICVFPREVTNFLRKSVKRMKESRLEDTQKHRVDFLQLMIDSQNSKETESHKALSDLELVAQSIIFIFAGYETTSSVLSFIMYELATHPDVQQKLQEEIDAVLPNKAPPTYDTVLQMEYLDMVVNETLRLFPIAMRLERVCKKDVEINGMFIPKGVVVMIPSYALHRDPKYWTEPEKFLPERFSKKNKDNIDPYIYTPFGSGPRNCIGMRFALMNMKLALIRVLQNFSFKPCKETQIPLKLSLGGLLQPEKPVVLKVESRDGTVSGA

Cytochrome P450 3A4 [7] = biological target: T3, Cytochrome P450 3A4; assay: Inhibition of CYP3A4 (unknown origin) preincubated prior to substrate addition; type: ADME
[8] = Clearance in human hepatocytes measured per 10^6 cells; type: ADME, cell-based, Hepatocyte; conditions: read-out: CLH
[9] = AUC in po dosed rat; type: ADME, organism-based; conditions: plasma
[10] = Solubility of the compound; type: physicochemical
[11] = biological target: T4, Diacylglycerol O-acyltransferase 1 (Mus musculus, UniProt Q9Z2A7); assay: Inhibition of mouse DGAT-1
T4 sequence (Q9Z2A7 whole entry): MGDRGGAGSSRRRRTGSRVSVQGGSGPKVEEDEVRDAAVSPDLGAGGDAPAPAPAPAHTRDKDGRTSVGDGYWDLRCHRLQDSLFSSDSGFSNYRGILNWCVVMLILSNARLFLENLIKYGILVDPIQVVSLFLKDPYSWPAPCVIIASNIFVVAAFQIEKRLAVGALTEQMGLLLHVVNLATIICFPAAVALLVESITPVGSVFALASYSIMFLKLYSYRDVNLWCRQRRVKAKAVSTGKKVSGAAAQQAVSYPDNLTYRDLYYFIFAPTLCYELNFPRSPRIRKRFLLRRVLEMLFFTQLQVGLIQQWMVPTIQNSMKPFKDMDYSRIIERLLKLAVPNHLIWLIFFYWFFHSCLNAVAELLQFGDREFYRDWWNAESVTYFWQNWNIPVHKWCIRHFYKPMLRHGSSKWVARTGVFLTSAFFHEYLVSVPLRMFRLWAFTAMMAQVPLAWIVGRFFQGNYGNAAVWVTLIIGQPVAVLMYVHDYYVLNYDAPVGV

Cytochrome P450 2D6 [12] = biological target: T2, Cytochrome P450 2D6; assay: Inhibition of CYP2D6 (unknown origin) coincubated with substrate
Target sequence in this assay (P10635 whole entry, looked up): as the sequence (P10635 whole entry) above

Mus musculus [13] = assay: Antidyslipidemic activity in C57BL/6J mouse postprandial triglyceridemia model assessed as reduction in plasma triglyceride level at 3 mg/kg, po treated 15 mins prior to corn oil-challenge measured after 2 hrs by colorimetric method relative to control; type: functional; set-up: scale not given: the % may be the effect or the level left; procedure, shortened: as §1

With CC(C)OC(=O)N1CCN(c2ccc(NC(=O)c3oc(N4CCCCC4)nc3C(F)(F)F)cn2)CC1 the Activity (Mus musculus [1]) was -12%, the fraction unbound [2] was 0.004 and the IC50 (Cytochrome P450 2C9 [3]) was greater than 20 µM. The IC50 (Cytochrome P450 2C9 [4]) was greater than 20 µM, the IC50 (Cytochrome P450 2D6 [5]) was greater than 20 µM and the inhibition at 10 µM (hERG) was 40%. It also gave an IC50 (Cytochrome P450 3A4 [6]) greater than 20 µM, an IC50 (Cytochrome P450 3A4 [7]) greater than 20 µM and a hepatocyte CLint [8] of 24.2 µL/min/1e6 cells. It also gave an AUC [9] of 69 µM·h, a solubility [10] of 100 µM (≈ 51.1 µg/mL) and an IC50 [11] of 1.2 µM. For the same compound, the IC50 (Cytochrome P450 2D6 [12]) was greater than 20 µM.
O=C(Nc1ccc(N2CCN(C(=O)OC3CCCC3)CC2)nc1)c1oc(N2CCCCC2)nc1C(F)(F)F gave an Activity (Mus musculus [1]) of -27%.
Work on O=C(Nc1ccc(N2CCN(C(=O)Oc3ccccc3Cl)CC2)nc1)c1oc(N2CCCCC2)nc1C(F)(F)F yielded an IC50 [11] of 1.39 µM.
In the case of O=C(Nc1ccc(N2CCN(C(=O)Nc3ccccc3Cl)CC2)nc1)c1oc(N2CCCCC2)nc1C(F)(F)F, the Activity (Mus musculus [13]) is reported as -28%, the Activity (Mus musculus [1]) is reported as -63% and the fraction unbound [2] is reported as 0.001. For the same compound, the IC50 (Cytochrome P450 2C9 [3]) was 6.4 µM, the IC50 (Cytochrome P450 2C9 [4]) was 9.7 µM and the IC50 (Cytochrome P450 2D6 [5]) was greater than 20 µM. The IC50 (Cytochrome P450 3A4 [6]) was greater than 20 µM, the IC50 (Cytochrome P450 3A4 [7]) was 5 µM and the hepatocyte CLint [8] was 16.9 µL/min/1e6 cells. The AUC [9] was 25 µM·h, the solubility [10] was 10 µM (≈ 5.78 µg/mL) and the IC50 [11] was 0.026 µM. For the same compound, the IC50 (Cytochrome P450 2D6 [12]) was greater than 20 µM.
O=C(Nc1ccc(N2CCCN(C(=O)Nc3ccccc3Cl)CC2)nc1)c1oc(N2CCCCC2)nc1C(F)(F)F showed an IC50 [11] of 0.134 µM.
O=C(Nc1ccc(N2CCN(c3ncccc3Cl)CC2)nc1)c1oc(N2CCCCC2)nc1C(F)(F)F showed an IC50 [11] of 2.27 µM.
With COCCN(C)c1ccc(NC(=O)c2oc(-c3ccccc3)nc2C(F)(F)F)cn1 the AUC [9] was 12.7 µM·h and the IC50 [11] was 2.85 µM.

Reference: ChEMBL document CHEMBL2440008, “Identification of 2-aminooxazole amides as acyl-CoA: diacylglycerol acyltransferase 1 (DGAT1) inhibitors through scaffold hopping strategy” (Bioorg Med Chem Lett, 2013)
